From PubChem BioAssay
Only some compounds are listed: those with a hit (about 1.5% of all), similar ones and a draw of the others.
FID counter: compounds displacing fluorescent DNA intercalator, primary screen, artefact control for HCV NS3 helicase inhibitor project, biochemical, FID fluorescence; DNA fluorescent intercalator displacement; inhibition, % at 7.9 µM; 290,000 compounds, 0.17% hits; in the data active = inhibition above about 37%;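 note: 0% = vehicle and 100% = reference compound; higher means more ethidium bromide displaced from hairpin DNA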
core dimer inh: inhibitors of HCV core protein dimerization, primary screen, biochemical, TR-FRET, high-throughput; TR-FRET GST/Flag-core106 dimerization, 1536-well; inhibition, % at 5 µM; 300,000 compounds, 0.33% hits; AID 1899, 2009;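 active = inhibition above the mean of all tested compounds plus 3 SD, set per screening campaign, cut at about 45% in these data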
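test system = GST/Flag-tagged HCV core106 proteins | probe or stimulus = Eu donor and XL665 acceptor anti-tag antibodies | times = compound-protein-antibody incubation 4 h at 22.5 °C | signal = TR-FRET, excitation 340 nm, emission 617 and 671 nm | measure = percent inhibition of core106 dimerization signal | controls = wells lacking GST-core106 and wells with excess unlabelled core106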
MEX-5 binding: MEX-5 zinc finger RNA-binding disruptors – biochemical, C. elegans, fluorescence polarization, MLPCN library, primary screen; 300,000 compounds, 0.38% hits; activity score (negative = inhibition of binding), % at 10 µM; Zinc finger protein mex-5 (Caenorhabditis elegans), Q9XUB2; MEX-5/FITC-TCR2 RNA binding; stronger effect = lower value;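 active = inhibition past about -25% in most replicates, and total fluorescence under double the plate's negative control median, limit read from the data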;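 note: 0% = DMSO and -100% = 5 µM competing unlabeled TCR2 RNA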
NRP1-CendR mod: modulators of CendR peptide binding to NRP-1, primary screen, biochemical, fluorescence polarization, uHTS. AID 602438, 2012. inhibition, % at 25 µM. FAM-RPARPAR peptide binding to NRP-1. 360,000 compounds, 0.85% hits. Neuropilin-1 (Homo sapiens), O14786;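 active = inhibition or corrected inhibition above about 18%, plus a signal ratio from 0.5 to 1.5, limit read from the data, passing the limit was not always enough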
Target sequence (O14786 whole entry, looked up): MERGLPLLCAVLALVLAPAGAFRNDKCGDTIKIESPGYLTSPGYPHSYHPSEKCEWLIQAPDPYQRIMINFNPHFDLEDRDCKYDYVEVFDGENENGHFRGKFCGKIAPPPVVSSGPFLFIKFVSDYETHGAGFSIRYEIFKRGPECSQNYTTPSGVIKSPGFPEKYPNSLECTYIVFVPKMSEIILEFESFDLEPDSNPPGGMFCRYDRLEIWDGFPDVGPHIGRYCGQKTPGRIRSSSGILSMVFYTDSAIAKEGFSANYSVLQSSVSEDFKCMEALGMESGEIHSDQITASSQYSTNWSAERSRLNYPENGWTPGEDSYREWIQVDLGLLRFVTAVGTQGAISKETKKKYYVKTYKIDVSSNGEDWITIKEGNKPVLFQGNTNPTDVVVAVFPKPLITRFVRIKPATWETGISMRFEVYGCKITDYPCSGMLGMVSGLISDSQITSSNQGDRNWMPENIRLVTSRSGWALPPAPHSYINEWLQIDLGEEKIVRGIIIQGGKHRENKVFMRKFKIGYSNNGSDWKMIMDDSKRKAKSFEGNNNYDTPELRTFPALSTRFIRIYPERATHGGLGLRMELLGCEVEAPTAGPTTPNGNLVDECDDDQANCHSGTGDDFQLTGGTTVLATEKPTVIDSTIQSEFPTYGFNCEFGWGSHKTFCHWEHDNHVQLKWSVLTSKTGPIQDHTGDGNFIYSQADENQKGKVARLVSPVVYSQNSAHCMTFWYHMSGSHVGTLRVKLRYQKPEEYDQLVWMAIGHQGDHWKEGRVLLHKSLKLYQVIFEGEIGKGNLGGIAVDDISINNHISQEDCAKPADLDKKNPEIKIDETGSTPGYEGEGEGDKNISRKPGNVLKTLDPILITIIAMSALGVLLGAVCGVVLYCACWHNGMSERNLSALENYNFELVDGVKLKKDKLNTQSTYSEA
An asterisk follows results filed as active; ! = a repeat was not active.

What do the screens show for `CC1CCN(CCCNC(=O)CN2C(=O)CSc3ccc(S(=O)(=O)N4CCC(C)CC4)cc32)CC1`?
FID counter: 45.3*; core dimer inh: 3.7; MEX-5 binding: 2.8; NRP1-CendR mod: 5.5

How did CNC(=O)/C(C#N)=C/c1ccc(-c2nc3ccccc3s2)o1 do in these assays?
FID counter: 1.2; core dimer inh: 3.3; MEX-5 binding: -67.3*; NRP1-CendR mod: -12.0

How did Cc1nnsc1C(=O)N1CCCC(Nc2ccc(C(C)C)cc2)C1 (stereo unspecified) do in these assays?
FID counter: -14.7; core dimer inh: 4.8; MEX-5 binding: 1.1; NRP1-CendR mod: 15.8

How did CCCSc1nnc(N2C(=O)C(O)=C(C(=O)c3ccco3)C2c2ccccc2F)s1 (stereo unspecified) do in these assays?
FID counter: -36.2; core dimer inh: -7.0; MEX-5 binding: inconclusive; NRP1-CendR mod: -30.5

Results for O=C(OC1CCCCC1)c1ccc2c(c1)C1C=CCC1C(C(=O)O)N2 (stereo unspecified) ?
FID counter: -16.7

How did O=C(Cc1ccccc1)NC(NCCc1ccccc1)C(Cl)(Cl)Cl (stereo unspecified) do in these assays?
FID counter: -6.9; core dimer inh: -48.5; MEX-5 binding: -1.4; NRP1-CendR mod: 22.0*

What do the screens show for `CC(C)CNC(=O)C1Nc2ccc(OC(F)(F)F)cc2C2C=CCC12` (stereo unspecified)?
core dimer inh: 8.4; MEX-5 binding: 0.5; NRP1-CendR mod: 6.3

Results for Cc1ccccc1C(=O)Oc1cc(N)n(S(C)(=O)=O)n1 ?
FID counter: -3.6; core dimer inh: -0.6; MEX-5 binding: 0.7; NRP1-CendR mod: 18.1*

What do the screens show for `CCNc1ccc(Br)cc(C(=O)/C=C/c2ccc3c(c2)OCO3)c1=O`?
FID counter: -22.0; core dimer inh: 57.8*; MEX-5 binding: -3.7; NRP1-CendR mod: -166.4

How did CCCC(=O)N1CCC1(C)C(=O)Nc1cc(OC)c(OC)c(OC)c1 (stereo unspecified) do in these assays?
NRP1-CendR mod: -10.3

How did CCN(C[C@H]1N[C@@](CC)(C(=O)OC)[C@H]2C(=O)N(Cc3ccccc3)C(=O)[C@@H]12)S(=O)(=O)c1ccc(OC)cc1 do in these assays?
NRP1-CendR mod: 2.9

How did Cc1ccc(C(=O)CN2C(=O)NC3(CCCCCC3)C2=O)c(C)c1 do in these assays?
core dimer inh: 2.8; MEX-5 binding: -0.1; NRP1-CendR mod: 1.7

Results for Cc1cccc(NCc2ccccc2O)c1C ?
FID counter: 0.2; core dimer inh: 0.8; MEX-5 binding: -1.7; NRP1-CendR mod: 41.6*

What do the screens show for `Cc1ccc(Cl)cc1-c1cc(C(=O)NCC2CCCCC2)[nH]n1`?
NRP1-CendR mod: 2.3

Results for C[C@@H](C(=O)Nc1ccc(SC(F)F)cc1)N1C(=O)C2CCCCC2C1=O (stereo partly specified) ?
NRP1-CendR mod: 21.6*

What do the screens show for `Cc1ccc(C2(C)NC(=O)N(CC(=O)N(C)CC(=O)Nc3cccc(F)c3)C2=O)cc1` (stereo unspecified)?
NRP1-CendR mod: 5.9

How did Cc1ccc(S(=O)(=O)N2CCN(C(=O)COC(=O)C3CCC3)CC2)cc1 do in these assays?
core dimer inh: -10.5; MEX-5 binding: -2.5; NRP1-CendR mod: 20.2

What do the screens show for `CCc1nc2ccc(C(=O)NCCCn3ccnc3)cn2c1N(CC)CCOC`?
NRP1-CendR mod: 1.8

Results for N#Cc1c(NC(=O)c2ccc(Cn3cc(Br)cn3)o2)sc2c1CCCCC2 ?
FID counter: -8.4; core dimer inh: 13.7; MEX-5 binding: -0.5; NRP1-CendR mod: -9.9

Results for Cn1cc(/C=N/n2cnc3scc(-c4ccc(Cl)cc4)c3c2=O)c2ccccc21 ?
FID counter: -2.9; core dimer inh: 34.9; MEX-5 binding: -27.5*; NRP1-CendR mod: 5.6

What do the screens show for `Cc1ccc2cc(/C=C3\N=C(c4ccccc4)OC3=O)c(N3CCOCC3)nc2c1`?
FID counter: -31.0; core dimer inh: -3.5; MEX-5 binding: -33.8*

Results for O=C(NC1CCCC1)C(c1ccccc1)n1c(-c2ccc3c(c2)CCO3)nc2ccccc21 (stereo unspecified) ?
NRP1-CendR mod: 4.6

How did Cc1ccc(SCC(=O)Nc2ccc(N3CCN(C)CC3)c(F)c2)c(C)c1 do in these assays?
FID counter: 38.9*; core dimer inh: -2.6; MEX-5 binding: 0.1; NRP1-CendR mod: 0.1

Results for Oc1cc2ccccc2cc1-c1n[nH]c(=S)n1Cc1ccco1 ?
FID counter: -15.3; core dimer inh: 9.5; MEX-5 binding: 0.0; NRP1-CendR mod: 21.1*

Results for Cc1cccc(C2Nc3ccccc3C(=O)N2NC(=O)c2ccc([N+](=O)[O-])cc2)n1 (stereo unspecified) ?
FID counter: 2.6; core dimer inh: -2.5; MEX-5 binding: -54.2*; NRP1-CendR mod: 13.1

How did O=C(Nc1cccc2c1CCCC2)c1cc(C2CCCCN2C(=O)CCCc2ccccc2)on1 (stereo unspecified) do in these assays?
NRP1-CendR mod: 52.2*

What do the screens show for `COc1ccc(Nc2nc(N3CCN(C)CC3)nc3ccccc23)c(OC)c1`?
FID counter: 46.4*; core dimer inh: -1.2; MEX-5 binding: -4.1; NRP1-CendR mod: 10.5

Results for Cc1cc(C)c2c(c1)[C@@H]1C=CC[C@@H]1[C@H](c1ccc(S(=O)(=O)N3CCOCC3)cc1)N2 ?
FID counter: -6.5; core dimer inh: 84.4*; NRP1-CendR mod: -13.6

How did COc1ccc(S(=O)(=O)N(C)Cc2ccc3c(c2)OCCO3)cc1 do in these assays?
NRP1-CendR mod: 9.0

What do the screens show for `CSCCC(C(=O)Nc1c(C)cccc1C)n1c(-c2ccc(C(F)(F)F)cc2)nc2ccccc21` (stereo unspecified)?
NRP1-CendR mod: -10.3

What do the screens show for `CN1CCN(S(=O)(=O)NC[C@H]2O[C@@H](n3cnc4c(N)ncnc43)[C@H](O)[C@@H]2O)CC1`?
NRP1-CendR mod: -21.6

How did Cc1ccc(Cn2c(C(C)Nc3nc(-c4ccc(Cl)c([N+](=O)[O-])c4)cs3)nc3cc(C(F)(F)F)ccc32)cc1 (stereo unspecified) do in these assays?
core dimer inh: 38.7; MEX-5 binding: 1.0; NRP1-CendR mod: 34.8*

Results for CC1(c2ccc(OC(F)F)cc2)NC(=O)N(CC(=O)Nc2ccc(OC(F)F)cc2)C1=O (stereo unspecified) ?
FID counter: -1.9; core dimer inh: 6.1; MEX-5 binding: 0.2; NRP1-CendR mod: 18.0*

What do the screens show for `Cc1ccc(C(=O)NC(=S)Nc2ccc(-c3ccc(CO)o3)cc2)cc1`?
FID counter: -13.3; core dimer inh: 22.2; MEX-5 binding: 0.3; NRP1-CendR mod: -1.4

Results for COC(=O)c1ccc2nc(C3CCCCC3)c(Cc3cccc(Cl)c3)n2c1 ?
NRP1-CendR mod: -22.7

How did CCn1cc(C(=O)N2CCN(c3ccccn3)CC2)c2cc(OC)c(OC)cc2c1=O do in these assays?
FID counter: -24.1; core dimer inh: 1.9; NRP1-CendR mod: 4.8
